{"data": "Measured values pooled from the literature", "CTSB": "Cathepsin B (CTSB, Homo sapiens, UniProt P07858)"}
{"Structure (SMILES)": "O=c1c(O)c(-c2cc(O)c(O)c(O)c2)oc2cc(O)cc(O)c12", "target": "Genome polyprotein, protease (ZIKV, UniProt A0A024B7W1)", "effect on": "enzyme activity", "mode": "inhibitor", "technique": "FRET", "pH": "pH 7", "IC50 [nM]": 22000}
{"Structure (SMILES)": "CC(=O)c1cc(O)c2ccccc2c1O", "target": "Genome polyprotein, methyltransferase (ZIKV, UniProt A0A024B7W1)", "effect on": "enzyme activity", "mode": "inhibitor", "technique": "TR-FRET", "IC50 [nM]": 12900}
{"Structure (SMILES)": "N#Cc1cc(F)cc(NS(=O)(=O)c2ccc(S(=O)(=O)F)c3c2CCCC3)c1", "target": "RALB (Homo sapiens, UniProt P11234, Y82F)", "effect on": "cell-free assay", "mode": "inhibitor", "technique": "fluorescence", "IC50 [nM]": 69000}
{"Structure (SMILES)": "CC(C)C[C@H]1C(=O)N2CCC[C@H]2[C@]2(O)O[C@](NC(=O)[C@@H]3C=C4c5cccc6[nH]c(Br)c(c56)C[C@H]4N(C)C3)(C(C)C)C(=O)N12", "target": "5-hydroxytryptamine receptor 7 (HTR7, Homo sapiens, UniProt P34969)", "effect on": "ligand displacement", "technique": "radioligand", "IC50 [nM]": 152}
{"Structure (SMILES)": "COc1c(-c2ccccc2)oc2c(ccc3occc32)c1=O", "target": "Cyclin-dependent kinase 2, with cyclin E1 (CDK2, Homo sapiens, UniProt P24941)", "effect on": "enzyme activity", "mode": "inhibitor", "technique": "ADP detection", "IC50 [nM]": "> 10000"}
{"Structure (SMILES)": "Cc1ccc(-c2ncn(-c3ccc(Nc4nccc(-c5cccc(N6CCOCC6)c5)n4)cc3)n2)cn1", "target": "Mitogen-activated protein kinase 10 (MAPK10, Homo sapiens, UniProt P53779)", "effect on": "enzyme activity", "mode": "inhibitor", "IC50 [nM]": 159}
{"Structure (SMILES)": "CCCCCCCCCCCCCC(=O)O[C@@H]1[C@@H](C)[C@@]2(O)[C@@H](C=C(CO)C[C@]3(O)C(=O)C(C)=C[C@@H]23)[C@@H]2C(C)(C)[C@]12OC(C)=O", "target": "Proteinase-activated receptor 1 (F2R, Homo sapiens, UniProt P25116)", "effect on": "calcium signal", "mode": "antagonist", "IC50 [nM]": 7.47}
{"Structure (SMILES)": "COc1cc(NC(=O)C(=O)[C@H](CC(C)C)NC(=O)[C@H](CC(C)C)NC(=O)[C@H](CC(C)C)NC(=O)OCc2ccccc2)cc(OC)c1", "target": "Proteasome component C5/PSMB5, chymotrypsin-like site (Homo sapiens, UniProt P20618+P28074)", "effect on": "enzyme activity in cells", "mode": "inhibitor", "IC50 [nM]": 25.1}
{"Structure (SMILES)": "Nc1ncnc2c1ncn2[C@@H]1O[C@H](COP(=O)(O)OP(=O)(O)OP(=O)(O)O)[C@@H](O)[C@H]1O", "target": "Heat shock cognate 71 kDa protein (HSPA8, Homo sapiens, UniProt P11142)", "effect on": "ligand displacement", "technique": "FP", "IC50 [nM]": 200}
{"Structure (SMILES)": "CC(C)C[C@H](NC(=O)[C@H]1O[C@@H]1C(=O)O)C(=O)NCCCCN=C(N)N", "target": "CTSB", "effect on": "enzyme activity", "mode": "inhibitor", "IC50 [nM]": 4}
{"Structure (SMILES)": "C[C@H](N)Cn1ncc2ccc3c(c21)CCCO3", "target": "Alpha-1A adrenergic receptor (Adra1a, Rattus norvegicus, UniProt P43140)", "effect on": "ligand displacement", "technique": "radioligand", "IC50 [nM]": 100000}
{"Structure (SMILES)": "CCCCCCCCCCCCCCCCOC[C@H](COP(=O)([O-])OCC[N+](C)(C)C)OC(C)=O", "target": "Platelet-activating factor receptor (PTAFR, Homo sapiens, UniProt P25105)", "effect on": "ligand displacement", "technique": "radioligand", "IC50 [nM]": 0.25}
{"Structure (SMILES)": "N=C1CCCN1Cc1[nH]c(=O)[nH]c(=O)c1F", "target": "Thymidine phosphorylase (Homo sapiens, UniProt P19971)", "effect on": "enzyme activity", "mode": "inhibitor", "IC50 [nM]": 9}
{"Structure (SMILES)": "O=c1c2ccccc2[nH]c(=S)n1-c1ccccc1", "target": "CTSB", "effect on": "enzyme activity", "mode": "inhibitor", "IC50 [nM]": 76700}
